Article PMC7660780 (Journal of the American Heart Association: Cardiovascular …, 2020)
Converted amounts (≈) assume the structure as drawn. “And” between values parts separate entries of the source, which are not always exact repeats. Equal values may be shown once. “Also recorded” adds a separate entry of the source.

How the values were obtained:
Type in all cases: in vivo, human
[1] = system: ADP‐induced platelet aggregation (20 μmol/L)
Method in brief: (§1)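 Each participant got a single SC deltoid dose. Blood was drawn at baseline and at set times to 24 h into PPACK (100 μmol/L final). PRP was spun at 600 g or 300 g for 5 min at RT, and PPP at 2000 g for 9 min. High PRP counts were lowered with PPP. Turbidometric aggregation used 20 μmol/L ADP. IPA is the % fall in primary slope (≥15 s, 0.5 s sampling) versus the baseline sample, reported as mean±SD.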

[2] = Safety measures in patients with stable CAD receiving aspirin; conditions: stable CAD on aspirin
Method in brief: (§2)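 The trial was double-blind, placebo-controlled and dose-escalating. In each cohort, 2 sentinels were dosed, then 5 more were randomized 4:1 to drug or placebo. Each received a single weight-based SC deltoid injection of 0.18–0.52 mL, followed by 15 min gentle pressure. Injection site checks, platelet counts, laboratory tests and clinical assessments ran at set times through 24 h and at 7 days. Adverse events were graded by CTCAE.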

[3] = Safety measures in healthy volunteers; conditions: HVs
Method in brief: as §2

[4] = Population pharmacokinetic model
[5] = system: ADP‐induced platelet aggregation (20 μmol/L); test: Ex vivo inhibition of ADP-induced platelet aggregation; conditions: healthy volunteers
Method in brief: as §1

[6] = system: ADP‐induced platelet aggregation (20 μmol/L); test: Population pharmacodynamic model; conditions: for IC50: value ± spread as printed in pharmacokinetic data section
[7] = Safety and tolerability, summary statements over the whole study
Method in brief: as §2

[8] = RUC‐4 whole blood levels by LC-MS/MS; conditions: dose‐expansion group 0.075 mg/kg SC
[9] = system: ADP‐induced platelet aggregation (20 μmol/L); test: Ex vivo inhibition of ADP-induced platelet aggregation; conditions: for IPA Mean (SD): 15 min post-dose; for IPA of the 1 participant who did not achieve the BED: 0.075 mg/kg SC dose escalation
[10] = 0.075 mg/kg SC, HVs and patients with stable CAD taking aspirin
[11] = dose escalation 0.04 mg/kg (n=2)
[12] = dose escalation 0.05 mg/kg (n=6)
[13] = dose escalation 0.075 mg/kg (n=6)
[14] = dose expansion 0.075 mg/kg (n=12)
[15] = stable CAD on aspirin, 0.075 mg/kg SC, dose escalation

NCC(=O)Nc1cncc(-c2nn3c(=O)cc(N4CCNCC4)nc3s2)c1 [RUC‐4]
platelet inhibition (high‐grade) [1, 10]: > 80%
time to onset of high-grade platelet inhibition [1, 10]: < 15 min
time within which platelet inhibition largely resolved [1, 10]: ≤ 2 h
time to peak of blood drug levels and platelet inhibition ([1]; subcutaneous administration): ≤ 15 min
time to onset of high-grade inhibition of platelet aggregation ([1]; subcutaneous, 20 μmol/L of ADP): < 15 min
time to return of IPA toward baseline ([1]; subcutaneous, 20 μmol/L of ADP): ≤ 2 h
inhibition of platelet aggregation (high‐grade) ([1]; subcutaneous, 20 μmol/L of ADP, across the study populations): > 80%
No. of TESAEs [2, 11]: 0
Patients reporting a TEAE of bruising at the injection site [2, 11]: 0 (0.0) n (%)
Patients reporting a non‐AE bruising at the injection site event [2, 11]: 0 (0.0) n (%)
Patients reporting at least 1 bleeding AE [2, 11]: 0 (0.0) n (%)
Patients reporting at least 1 injection site reaction AE [2, 11]: 0 (0.0) n (%)
Patients reporting at least 1 related TEAE with CTCAE grade ≥3 [2, 11]: 0 (0.0) n (%)
non‐AE bruising at the injection site, Grade 1 [2, 11]: 0 (0.0) n (%)
non‐AE bruising at the injection site, Grade 2 [2, 11]: 0 (0.0) n (%)
No. of TESAEs [2, 12]: 0
Patients reporting a TEAE of bruising at the injection site [2, 12]: 0 (0.0) n (%)
Patients reporting a non‐AE bruising at the injection site event [2, 12]: 2 (33.3) n (%)
Patients reporting at least 1 bleeding AE [2, 12]: 0 (0.0) n (%)
Patients reporting at least 1 injection site reaction AE [2, 12]: 0 (0.0) n (%)
Patients reporting at least 1 related TEAE with CTCAE grade ≥3 [2, 12]: 0 (0.0) n (%)
non‐AE bruising at the injection site, Grade 1 [2, 12]: 2 (33.3) n (%)
non‐AE bruising at the injection site, Grade 2 [2, 12]: 0 (0.0) n (%)
No. of TESAEs [2, 13]: 0
Patients reporting a TEAE of bruising at the injection site [2, 13]: 0 (0.0) n (%)
Patients reporting a non‐AE bruising at the injection site event [2, 13]: 4 (66.7) n (%)
Patients reporting at least 1 bleeding AE [2, 13]: 0 (0.0) n (%)
Patients reporting at least 1 injection site reaction AE [2, 13]: 0 (0.0) n (%)
Patients reporting at least 1 related TEAE with CTCAE grade ≥3 [2, 13]: 0 (0.0) n (%)
non‐AE bruising at the injection site, Grade 1 [2, 13]: 4 (66.7) n (%)
non‐AE bruising at the injection site, Grade 2 [2, 13]: 0 (0.0) n (%)
No. of TESAEs [2, 14]: 0
Patients reporting a TEAE of bruising at the injection site [2, 14]: 0 (0.0) n (%)
Patients reporting a non‐AE bruising at the injection site event [2, 14]: 5 (41.7) n (%)
Patients reporting at least 1 bleeding AE [2, 14]: 0 (0.0) n (%)
Patients reporting at least 1 injection site reaction AE [2, 14]: 0 (0.0) n (%)
Patients reporting at least 1 related TEAE with CTCAE grade ≥3 [2, 14]: 0 (0.0) n (%)
non‐AE bruising at the injection site, Grade 1 [2, 14]: 5 (41.7) n (%)
non‐AE bruising at the injection site, Grade 2 [2, 14]: 0 (0.0) n (%)
No. of TESAEs ([2]; total RUC‐4 0.075 mg/kg (n=18)): 0
Patients reporting a TEAE of bruising at the injection site ([2]; total RUC‐4 0.075 mg/kg (n=18)): 0 (0.0) n (%)
Patients reporting a non‐AE bruising at the injection site event ([2]; total RUC‐4 0.075 mg/kg (n=18)): 9 (50.0) n (%)
Patients reporting at least 1 bleeding AE ([2]; total RUC‐4 0.075 mg/kg (n=18)): 0 (0.0) n (%)
Patients reporting at least 1 injection site reaction AE ([2]; total RUC‐4 0.075 mg/kg (n=18)): 0 (0.0) n (%)
Patients reporting at least 1 related TEAE with CTCAE grade ≥3 ([2]; total RUC‐4 0.075 mg/kg (n=18)): 0 (0.0) n (%)
non‐AE bruising at the injection site, Grade 1 ([2]; total RUC‐4 0.075 mg/kg (n=18)): 9 (50.0) n (%)
non‐AE bruising at the injection site, Grade 2 ([2]; total RUC‐4 0.075 mg/kg (n=18)): 0 (0.0) n (%)
No. of TESAEs ([3]; 0.05 mg/kg (n=6)): 0
Patients reporting a TEAE of bruising at the injection site ([3]; 0.05 mg/kg (n=6)): 0 (0.0) n (%)
Patients reporting a non‐AE bruising at the injection site event ([3]; 0.05 mg/kg (n=6)): 2 (33.3) n (%)
Patients reporting at least 1 bleeding AE ([3]; 0.05 mg/kg (n=6)): 0 (0.0) n (%)
Patients reporting at least 1 injection site reaction adverse event ([3]; 0.05 mg/kg (n=6)): 0 (0.0) n (%)
Patients reporting at least 1 related TEAE with CTCAE grade ≥3 ([3]; 0.05 mg/kg (n=6)): 0 (0.0) n (%)
non‐AE bruising at the injection site, Grade 1 ([3]; 0.05 mg/kg (n=6)): 2 (33.3) n (%)
non‐AE bruising at the injection site, Grade 2 ([3]; 0.05 mg/kg (n=6)): 0 (0.0) n (%)
No. of TESAEs ([3]; 0.075 mg/kg (n=6)): 0
Patients reporting a TEAE of bruising at the injection site ([3]; 0.075 mg/kg (n=6)): 0 (0.0) n (%)
Patients reporting a non‐AE bruising at the injection site event ([3]; 0.075 mg/kg (n=6)): 0 (0.0) n (%)
Patients reporting at least 1 bleeding AE ([3]; 0.075 mg/kg (n=6)): 0 (0.0) n (%)
Patients reporting at least 1 injection site reaction adverse event ([3]; 0.075 mg/kg (n=6)): 0 (0.0) n (%)
Patients reporting at least 1 related TEAE with CTCAE grade ≥3 ([3]; 0.075 mg/kg (n=6)): 0 (0.0) n (%)
non‐AE bruising at the injection site, Grade 1 ([3]; 0.075 mg/kg (n=6)): 0 (0.0) n (%)
non‐AE bruising at the injection site, Grade 2 ([3]; 0.075 mg/kg (n=6)): 0 (0.0) n (%)
Vp/F (apparent peripheral volume of distribution), geometric mean ([4]; SC, All Subjects): 221 L
effect of aspirin on RUC‐4 pharmacokinetics or pharmacodynamics ([4]; pharmacokinetic and pharmacodynamic models, covariate aspirin): did not significantly affect
IPA mean±SD ([5]; 0.05 mg/kg SC (n=6), 15 minutes): 71.8%±15.0%
return of IPA toward baseline ([5]; 0.075 mg/kg SC): ≤ 4 h
IPA mean±SD ([5]; 0.075 mg/kg SC (n=6), 15 minutes, 0.075 mg/kg): 84.7%±16.7% and 84.7%
IPA median ([5]; 0.075 mg/kg SC, 15 minutes): 88.0%
IPA of the individual participants not achieving the BED ([5]; 0.075 mg/kg SC, 15 minutes, 0.075 mg/kg): 76.5% and 55.8%
IPA of the individual participants not achieving the BED ([5]; 0.075 mg/kg SC, 30 minutes postdose, 0.075 mg/kg): 68.6% and 73.1%
IC50, geometric mean ([6]; cohort with aspirin): 0.0338 µg/mL (≈ 0.0875 µM)
IC50, geometric mean ([6]; cohort without aspirin): 0.0342 µg/mL (≈ 0.0885 µM)
gamma (coefficient) ([6]; sigmoidal Emax model): 1.31
IC50 ([6]; with aspirin): 0.0347 ± 0.0079 µg/mL (≈ 0.0898 µM)
IC50 ([6]; without aspirin): 0.0348 ± 0.0067 µg/mL (≈ 0.0901 µM)
adverse events leading to study drug discontinuation [7]: none leading to study drug discontinuation
drug‐related changes in laboratory values [7]: no drug‐related changes in laboratory values
injection site reactions (including bruising), severity [7]: mild
platelet counts during the course of treatment [7]: stable
transient reduction in platelet count, single participant [7]: 120 000 /μL
serious adverse events ([7]; SC 0.04-0.075 mg/kg): no serious adverse events; also recorded: No SAEs were observed
bleeding events, number of patients ([7]; limited to the injection site): 3 patients
severity of bleeding events ([7]; modified Bleeding Academic Research Consortium type 1): mild
whole blood level of RUC‐4, group mean excluding the outlying participant ([8]; 5 minutes): 26.8 ± 26.5 ng/mL
whole blood level of RUC‐4, one CAD participant with much higher levels ([8]; 5 minutes): 384 ng/mL
whole blood level of RUC‐4, group mean excluding the outlying participant ([8]; 15 minutes): 74.3 ± 38.6 ng/mL
whole blood level of RUC‐4, one CAD participant with much higher levels ([8]; 15 minutes): > 500 ng/mL
whole blood level of RUC‐4, group mean excluding the outlying participant ([8]; 30 minutes): 71.3 ± 30.5 ng/mL
whole blood level of RUC‐4, one CAD participant with much higher levels ([8]; 30 minutes): 307 ng/mL
whole blood level of RUC‐4, group mean excluding the outlying participant ([8]; 60 minutes): 40.3 ± 7.3 ng/mL
whole blood level of RUC‐4, one CAD participant with much higher levels ([8]; 60 minutes): 131 ng/mL
IPA of the one CAD participant with much higher whole blood levels ([9]; dose‐expansion group 0.075 mg/kg SC, 5, 15, 30, and 60 minutes time points): 100%
IPA Mean (SD) ([9]; stable CAD on aspirin, 0.04 mg/kg SC, 0.04 mg/kg): 53.6%±17.0%
IPA Mean (SD) ([9]; stable CAD on aspirin, 0.05 mg/kg SC, 0.05 mg/kg): 76.9%±10.6%
IPA of the 1 participant who did not achieve the BED ([9]; stable CAD on aspirin, 15 minutes): 65.4%
IPA of the 1 participant who did not achieve the BED ([9]; stable CAD on aspirin, 30 minutes): 86.5%
participants achieving the BED [9, 15]: 5 of 6
return of IPA toward baseline [9, 15]: ≤ 4 h
participants achieving the BED ([9]; stable CAD on aspirin, 0.075 mg/kg SC, dose expansion, additional participants): 6 of the 12
IPA mean±SD ([9]; stable CAD on aspirin, 0.075 mg/kg SC, high‐weight group, 15 minutes): 88.0%±14.4%
IPA mean±SD ([9]; stable CAD on aspirin, 0.075 mg/kg SC, high‐weight group, 30 minutes): 85.4%±21.0
IPA mean±SD ([9]; stable CAD on aspirin, 0.075 mg/kg SC, low‐weight group, 15 minutes): 63.2%±21.4%
IPA mean±SD ([9]; stable CAD on aspirin, 0.075 mg/kg SC, low‐weight group, 30 minutes): 67.8%±14.7%
